The text below walks through data of PubChem BioAssay AID623921 (The Scripps Research Institute Molecular Screening Center, 2012).

“And” between values parts separate entries of the source, which are not always exact repeats. Identical values can stand only once. The source made the active and inactive calls.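 Rule for the calls: active = remaining nuclease activity at or below 52% of the solvent-only control; inactive = the rest.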

Chain of RecBCD enzyme subunit RecC (Escherichia coli (strain K12)) + RecBCD enzyme subunit RecB (Escherichia coli (strain K12)) (P07648 whole entry, looked up): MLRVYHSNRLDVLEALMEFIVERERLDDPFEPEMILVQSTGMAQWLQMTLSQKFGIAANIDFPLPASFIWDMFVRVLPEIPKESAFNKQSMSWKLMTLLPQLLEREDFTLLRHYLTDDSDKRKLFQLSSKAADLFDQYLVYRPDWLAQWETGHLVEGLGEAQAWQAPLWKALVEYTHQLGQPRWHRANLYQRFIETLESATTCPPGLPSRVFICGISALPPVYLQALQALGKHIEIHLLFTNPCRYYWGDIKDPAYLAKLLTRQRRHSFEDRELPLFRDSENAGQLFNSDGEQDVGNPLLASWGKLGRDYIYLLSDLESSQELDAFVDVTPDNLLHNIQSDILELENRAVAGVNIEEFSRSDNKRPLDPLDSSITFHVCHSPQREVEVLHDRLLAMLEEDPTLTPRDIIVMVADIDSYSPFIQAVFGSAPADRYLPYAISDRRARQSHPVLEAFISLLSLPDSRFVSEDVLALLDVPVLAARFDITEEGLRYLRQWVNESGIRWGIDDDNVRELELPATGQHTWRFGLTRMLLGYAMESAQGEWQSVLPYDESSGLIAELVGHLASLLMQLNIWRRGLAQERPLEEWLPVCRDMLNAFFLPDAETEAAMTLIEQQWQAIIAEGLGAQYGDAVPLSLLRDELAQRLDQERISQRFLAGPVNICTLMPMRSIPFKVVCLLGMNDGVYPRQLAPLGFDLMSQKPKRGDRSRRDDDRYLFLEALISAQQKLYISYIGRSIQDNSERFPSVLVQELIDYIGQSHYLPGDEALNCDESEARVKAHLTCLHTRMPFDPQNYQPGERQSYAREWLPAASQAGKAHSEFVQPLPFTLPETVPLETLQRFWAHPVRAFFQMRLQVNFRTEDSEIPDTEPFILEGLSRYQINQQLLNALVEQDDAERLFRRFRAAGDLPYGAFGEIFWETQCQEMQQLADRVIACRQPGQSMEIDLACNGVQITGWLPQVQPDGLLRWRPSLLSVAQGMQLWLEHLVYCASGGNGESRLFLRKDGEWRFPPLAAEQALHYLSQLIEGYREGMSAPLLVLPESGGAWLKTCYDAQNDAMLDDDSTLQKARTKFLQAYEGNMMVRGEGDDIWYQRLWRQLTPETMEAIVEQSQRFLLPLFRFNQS
Chain of RecBCD enzyme subunit RecC (Escherichia coli (strain K12)) + RecBCD enzyme subunit RecB (Escherichia coli (strain K12)) (P08394 whole entry, looked up): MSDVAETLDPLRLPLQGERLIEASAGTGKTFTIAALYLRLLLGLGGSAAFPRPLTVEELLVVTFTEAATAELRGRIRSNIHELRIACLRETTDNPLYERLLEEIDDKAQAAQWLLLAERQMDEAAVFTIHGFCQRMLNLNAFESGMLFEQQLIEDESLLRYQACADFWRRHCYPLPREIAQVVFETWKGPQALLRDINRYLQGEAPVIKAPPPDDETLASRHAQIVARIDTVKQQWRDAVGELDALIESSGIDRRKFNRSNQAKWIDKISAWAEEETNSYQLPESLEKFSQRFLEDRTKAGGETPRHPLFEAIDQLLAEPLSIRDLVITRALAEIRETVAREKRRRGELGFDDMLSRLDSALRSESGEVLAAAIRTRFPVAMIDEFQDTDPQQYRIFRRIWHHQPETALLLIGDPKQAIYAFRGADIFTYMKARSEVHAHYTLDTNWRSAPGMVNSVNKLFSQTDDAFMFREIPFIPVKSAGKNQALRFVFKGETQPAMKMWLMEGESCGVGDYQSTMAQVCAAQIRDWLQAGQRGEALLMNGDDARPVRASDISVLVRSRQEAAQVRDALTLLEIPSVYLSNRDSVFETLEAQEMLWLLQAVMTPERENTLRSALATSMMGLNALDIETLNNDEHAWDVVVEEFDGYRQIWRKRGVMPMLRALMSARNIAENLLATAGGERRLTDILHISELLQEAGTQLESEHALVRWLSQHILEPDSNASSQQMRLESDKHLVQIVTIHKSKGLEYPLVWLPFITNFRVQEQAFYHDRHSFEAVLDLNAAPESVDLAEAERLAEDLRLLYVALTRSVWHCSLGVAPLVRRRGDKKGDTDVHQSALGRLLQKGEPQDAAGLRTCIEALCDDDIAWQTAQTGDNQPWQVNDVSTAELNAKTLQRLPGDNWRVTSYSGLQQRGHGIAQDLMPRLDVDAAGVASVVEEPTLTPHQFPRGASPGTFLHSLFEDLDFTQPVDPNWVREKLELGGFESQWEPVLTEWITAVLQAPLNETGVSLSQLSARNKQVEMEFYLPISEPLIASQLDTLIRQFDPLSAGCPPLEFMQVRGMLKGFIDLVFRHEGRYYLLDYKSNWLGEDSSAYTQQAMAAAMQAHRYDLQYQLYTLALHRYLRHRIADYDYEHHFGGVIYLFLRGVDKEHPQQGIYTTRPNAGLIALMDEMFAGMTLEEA

The target of the assay is RecBCD enzyme subunit RecC (Escherichia coli (strain K12)) + RecBCD enzyme subunit RecB (Escherichia coli (strain K12)) (UniProt P07648+P08394). Description: purified RecBCD nuclease inhibitors, late-stage follow-up, counter-screen for AddAB inhibitor project, biochemical, radioactivity readout, 100 µM single dose (AID 623921). The conditions noted are these: [3H] dsDNA nuclease, TCA-soluble radioactivity, at 100 µM, hits give low values. Put shortly:
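Test system – purified E. coli RecBCD helicase-nuclease enzyme · Benchmarks – DMSO reactions and no-enzyme background · Dosing – 100 µM single dose, 5% DMSO · Detection – scintillation counting of acid-soluble tritium after TCA precipitation · Evaluation – remaining nuclease activity as % of DMSO reactions, background-subtracted · Schedule – enzyme-compound mix on ice, 20 min reaction at 37 °C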
(A counterscreen serves to expose hits that act by an unwanted route or on another target.)
Turning to `N#Cc1c(NC(=O)c2ccccc2)sc2c1CCC2`, the remaining enzyme activity is 94% (inactive).

Consider `CC1CCc2c(sc(NC(=O)c3cnccn3)c2C#N)C1` (stereo not drawn), for which the remaining enzyme activity was 83% (inactive).

As for `CCn1cc(C(=O)O)c(=O)c2cnc(N3CCN(C(=S)NC4CC5CCC4C5)CC3)nc21` (stereo not drawn), the remaining enzyme activity is 1%.

With `CCn1cc(C(=O)O)c(=O)c2cc(F)c(N3CCN(C(=S)Nc4cccc(C(F)(F)F)c4)CC3)cc21`, the remaining enzyme activity was 12%.

Regarding `N#Cc1c(NC(=O)c2cccc(F)c2)sc2c1CCCC2`, the remaining enzyme activity is 110% (inactive).

As for `CCn1cc(C(=O)O)c(=O)c2cnc(N3CCN(C(=S)NC(C)c4ccccc4)CC3)nc21` (stereo not drawn), the remaining enzyme activity was 1%.

In the case of `N#Cc1c(NC(=O)c2ccc(-c3ccccc3[N+](=O)[O-])o2)sc2c1CCCC2`, the remaining enzyme activity was 120% (inactive).

Turning to `N#Cc1c(NC(=O)c2cc(-c3ccccc3)on2)sc2c1CCCC2`, the remaining enzyme activity was 34%.

With `N#Cc1c(NC(=O)c2cnccn2)sc2c1CCCC2`, the remaining enzyme activity was 21% and 30%.

As for `CCn1cc(C(=O)O)c(=O)c2cnc(N3CCN(C(=O)Nc4ccccc4)CC3)nc21`, the remaining enzyme activity was 83% (inactive).

Take `Cc1sc(NC(=O)c2cnccn2)c(C(=O)OC(C)C)c1-c1ccccc1`: the remaining enzyme activity was 44%.

`CCC(C)(C)C1CCc2c(sc(NC(=O)c3cnccn3)c2C#N)C1` (stereo not drawn): the remaining enzyme activity is 85% (inactive).

Regarding `CCn1cc(C(=O)O)c(=O)c2cnc(N3CCN(C(=S)Nc4ccccc4F)CC3)nc21`, the remaining enzyme activity was 31%.

As to `COC(=O)c1c(-c2ccccc2)csc1NC(=O)c1cnccn1`, the remaining enzyme activity is 28%.

`Nc1c(NC(=O)c2ccc([N+](=O)[O-])o2)sc2c1CCCC2`: the remaining enzyme activity was 98% (inactive).

As for `CCn1cc(C(=O)O)c(=O)c2cnc(N3CCN(C(=S)Nc4ccc(Cl)cc4)CC3)nc21`, the remaining enzyme activity was -1%.

Regarding `CSc1ncc(Cl)c(C(=O)Nc2sc3c(c2C(=O)NC2CCS(=O)(=O)C2)CCC(C)C3)n1` (stereo not drawn), the remaining enzyme activity is 76% (inactive).

On to `CC1(C)Cc2c(sc(NC(=O)c3ccco3)c2C#N)CO1`, for which the remaining enzyme activity is 90% (inactive).

Regarding `CCn1cc(C(=O)O)c(=O)c2cnc(N3CCN(C(=S)Nc4ccccc4C)CC3)nc21`, the remaining enzyme activity was 40%.

For the compound `CCn1cc(C(=O)O)c(=O)c2cnc(N3CCN(C(=S)NC(=O)c4cccc(C)c4)CC3)nc21`, the remaining enzyme activity is 11%.

For the compound `CCn1cc(C(=O)O)c(=O)c2cnc(N3CCN(C(=S)Nc4cccc(C(F)(F)F)c4)CC3)nc21`, the remaining enzyme activity is -2%.

For the compound `CC1CCc2c(sc(NC(=O)c3ccc([N+](=O)[O-])o3)c2N)C1` (stereo not drawn), the remaining enzyme activity was 110% (inactive).

In the case of `Cc1ccc(C(=O)Nc2sc3c(c2C#N)CCC3)o1`, the remaining enzyme activity was 84% (inactive).

For the compound `CNC(=O)c1c(NC(=O)c2nc(SCc3ccccc3)ncc2Cl)sc2c1CCCC2`, the remaining enzyme activity is 26%.

Take `CC1CCc2c(sc(NC(=O)c3cccs3)c2C#N)C1` (stereo not drawn): the remaining enzyme activity is 89% (inactive).

As to `CCn1cc(C(=O)O)c(=O)c2cnc(N3CCN(C(=S)Nc4ccccc4OC)CC3)nc21`, the remaining enzyme activity is 26%.

For `Cn1nccc1C(=O)Nc1sc2c(c1C#N)CCCC2`, the remaining enzyme activity is 71% (inactive).

Consider `CCn1cc(C(=O)O)c(=O)c2cnc(N3CCN(C(=S)Nc4ccc(F)cc4)CC3)nc21`, for which the remaining enzyme activity was 19%.

As for `CCn1cc(C(=O)O)c(=O)c2cnc(N3CCN(C(=S)Nc4ccccc4)CC3)nc21`, the remaining enzyme activity was 23%.

As to `COC(=O)c1c(NC(=O)c2cnccn2)sc2c1CCCC2`, the remaining enzyme activity is 78% (inactive).

As to `CCn1cc(C(=O)O)c(=O)c2cnc(N3CCNCC3)nc21`, the remaining enzyme activity was 110% (inactive).

Turning to `CCn1cc(C(=O)O)c(=O)c2cc(F)c(N3CCN(C(=S)Nc4ccccc4C(F)(F)F)CC3)cc21`, the remaining enzyme activity is 45%.

Turning to `CCn1cc(C(=O)O)c(=O)c2cnc(N3CCN(C(=S)NC)CC3)nc21`, the remaining enzyme activity was 35%.

Consider `N#Cc1c(NC(=O)c2ccccc2C(=O)O)sc2c1CCCC2`, for which the remaining enzyme activity is 110% (inactive).

Take `CCn1cc(C(=O)O)c(=O)c2cnc(N3CCN(C(=S)Nc4ccccc4Cl)CC3)nc21`: the remaining enzyme activity is 28%.

`CSc1ncc(Cl)c(C(=O)Nc2sc3c(c2C#N)CCC(C)C3)n1` (stereo not drawn): the remaining enzyme activity was 88% (inactive).

On to `NC(=O)c1c(NC(=O)c2cnccn2)sc2c1CCCC2`, for which the remaining enzyme activity is 85% (inactive).

For the compound `N#Cc1c(NC(=O)C2CC=CCC2C(=O)O)sc2c1CCC2` (stereo not drawn), the remaining enzyme activity was 77% (inactive).

As for `N#Cc1c(NC(=O)c2ccc([N+](=O)[O-])o2)sc2c1CCCC2`, the remaining enzyme activity was 110% (inactive).

Take `CCn1cc(C(=O)O)c(=O)c2cnc(N3CCN(C(=S)Nc4ccc5c(c4)OCCO5)CC3)nc21`: the remaining enzyme activity is 34%.

Regarding `CCn1cc(C(=O)O)c(=O)c2cnc(N3CCN(C(=S)NC(=O)c4ccco4)CC3)nc21`, the remaining enzyme activity was 84% (inactive).

As to `CCn1cc(C(=O)O)c(=O)c2cnc(N3CCN(C(=S)Nc4ccc5c(c4)OCO5)CC3)nc21`, the remaining enzyme activity was 4%.

Turning to `CC1CCc2c(sc(NC(=O)c3ccc([N+](=O)[O-])o3)c2C#N)C1` (stereo not drawn), the remaining enzyme activity is 110% (inactive).

Take `Cc1ccc(C(=O)Nc2sc3c(c2C#N)CCCCC3)o1`: the remaining enzyme activity was 106% (inactive).

As for `Cc1sc(NC(=O)c2ccc(Br)o2)c(C#N)c1C`, the remaining enzyme activity is 51%.

In the case of `N#Cc1c(NC(=O)c2ccco2)sc2c1CCC2`, the remaining enzyme activity was 41%.

For the compound `COC(=O)c1c(-c2cccc(C)c2)csc1NC(=O)c1cnccn1`, the remaining enzyme activity was 88% (inactive).

Turning to `CCn1cc(C(=O)O)c(=O)c2cnc(N3CCN(C(=S)NC(=O)c4ccccc4Cl)CC3)nc21`, the remaining enzyme activity was 58% (inactive).

`CCn1cc(C(=O)O)c(=O)c2cnc(N3CCN(C(=S)NC(=O)c4cccnc4)CC3)nc21`: the remaining enzyme activity was 40%.

On to `CCn1cc(C(=O)O)c(=O)c2cnc(N3CCN(C(=S)Nc4ccccc4C(F)(F)F)CC3)nc21`, for which the remaining enzyme activity is 30%.

As to `CCn1cc(C(=O)O)c(=O)c2cnc(N3CCN(C(=S)NCc4ccccc4)CC3)nc21`, the remaining enzyme activity is 7%.

With `N#Cc1c(NC(=O)c2cnccn2)sc2c1CCCCCC2`, the remaining enzyme activity is 71% (inactive).

Consider `C=CCNC(=S)N1CCN(c2ncc3c(=O)c(C(=O)O)cn(CC)c3n2)CC1`, for which the remaining enzyme activity is 63% (inactive).
